ChEMBL document CHEMBL1155280, “New arylthioindoles and related bioisosteres at the sulfur bridging group. 4. Synthesis, tubulin polymerization, cell growth inhibition, and molecular modeling studies” (J Med Chem, 2009)
Each block holds one molecule with its values, some of them ahead of it. Calls of active or inactive are those of the source. No cut-off for these calls is given here.

How the values were obtained:
[1] = Inhibition of tubulin polymerization after 20 mins by spectrophotometry
Procedure, shortened: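 Tubulin 10 μM in 0.8 M monosodium glutamate, pH 6.6, preincubated 15 min at 30 °C with varying drug, chilled on ice. GTP added to 0.4 mM, turbidity at 350 nm followed 20 min at 30 °C. Extent of assembly measured; IC50 ± SD.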

[2] = tested on: MCF7; assay: Growth inhibition of human MCF7 cells after 48 hrs by sulforhodamine B assay; format: functional, cell-based; conditions: MCF7, 48 h
[3] = species: Bos taurus; assay: Inhibition of [3H]colchicine binding to bovine tubulin at 5 uM after 10 mins by DEAE-cellulose filter method
[4] = tested on: HeLa; assay: Antiproliferative activity against human HeLa cells assessed as cell proliferation at 0.5 uM after 24 hrs by MTT assay relative to control; format: functional; conditions: read-out: Activity
Procedure, shortened: (§1)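 HeLa and HCT116/chr3 cells grown at 37 °C, 5% CO2 in D-MEM with 10% fetal calf serum (HCT116/chr3 medium plus 500 μg/mL G418). Seeded 1 × 10^3 cells/well, treated 24 h later for 24 h from 10 mM DMSO stock; 1% DMSO solvent control. Quadruplicate, repeated three times; given as % of control ± SD.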

[5] = tested on: HeLa; assay: Antiproliferative activity against human HeLa cells assessed as cell proliferation at 1 uM after 24 hrs by MTT assay relative to control; format: functional; conditions: read-out: Activity; procedure, shortened: as §1
[6] = tested on: HCT-116; assay: Antiproliferative activity against human HCT116 cells expressing mismatch repair gene MLH1 complemented with chromosome 3 assessed as cell proliferation at 0.5 uM after 24 hrs by MTT assay relative to control; format: functional; conditions: HCT-116, 24 h, read-out: Activity; procedure, shortened: as §1
[7] = tested on: HCT-116; assay: Antiproliferative activity against human HCT116 cells expressing mismatch repair gene MLH1 complemented with chromosome 3 assessed as cell proliferation at 1 uM after 24 hrs by MTT assay relative to control; format: functional; conditions: HCT-116, 24 h, read-out: Activity; procedure, shortened: as §1
[8] = tested on: HEK293; assay: Cytotoxicity against HEK293 cells after 48 hrs by MTT assay; format: cell-based, Homo sapiens
Procedure, shortened: (§2)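 MTT assay. Seeded 10^5 cells/well, compound added after 24 h at 10, 30, 50, 100, 150, 200 nM for 24 or 48 h. MTT 1 mg/mL, 2 h at 37 °C in dark, formazan dissolved in DMSO, read at 550 nm. Triplicate; 0.5% DMSO control.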

[9] = tested on: M14; assay: Cytotoxicity against human M14 cells after 48 hrs by MTT assay; format: functional, cell-based; procedure, shortened: as §2
[10] = tested on: U-937; assay: Cytotoxicity against human U937 cells after 48 hrs by MTT assay; format: functional, cell-based; procedure, shortened: as §2
[11] = Growth inhibition of mouse J774.1 cells at 300 nM after 48 hrs by MTT assay relative to control; format: cell-based; conditions: read-out: GI
[12] = Growth inhibition of HSMC; format: cell-based; conditions: Homo sapiens
Procedure, shortened: (§3)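 Human aortic smooth muscle, PtK2 kidney epithelial, rat A10 aortic smooth muscle and HUVEC lines grown as the supplier recommends, under 5% CO2.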

[13] = species: Homo sapiens; assay: Selectivity index, ratio of IC50 for HSMC to IC50 for human MCF7
Procedure, shortened: (§4)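 Selectivity index: IC50 in the named nontransformed line divided by IC50 in MCF-7 cells.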

[14] = Growth inhibition of Potorous tridactylus PtK2 cells; format: cell-based; procedure, shortened: as §3
[15] = tested on: MCF7; assay: Selectivity index, ratio of IC50 for Potorous tridactylus PtK2 cells to IC50 for human MCF7 cells; format: functional; procedure, shortened: as §4
[16] = tested on: A10; assay: Growth inhibition of rat A10 cells; format: cell-based; procedure, shortened: as §3
[17] = tested on: MCF7; assay: Selectivity index, ratio of IC50 for rat A10 cells to IC50 for human MCF7 cells; format: functional; procedure, shortened: as §4
[18] = tested on: HUVEC; assay: Growth inhibition of HUVEC; format: cell-based; conditions: Homo sapiens; procedure, shortened: as §3
[19] = tested on: MCF7; assay: Selectivity index, ratio of IC50 for HUVEC to IC50 for human MCF7 cells; procedure, shortened: as §4
[20] = tested on: HEK293; assay: Cytotoxicity against HEK293 cells at 10 to 200 nM by MTT assay; format: cell-based; conditions: human, hek293, 0.2 µM; TDE = time-dependent effect; procedure, shortened: as §2
[21] = tested on: M14; assay: Cytotoxicity against human M14 cells at 10 to 200 nM by MTT assay; format: functional, cell-based; conditions: TDE = time-dependent effect; procedure, shortened: as §2
[22] = tested on: U-937; assay: Cytotoxicity against human U937 cells at 10 to 200 nM by MTT assay; format: functional, cell-based; conditions: TDE = time-dependent effect; procedure, shortened: as §2
[23] = tested on: HEK293; assay: Cytotoxicity against HEK293 cells assessed as effect on cell morphology at 300 nM after 48 hrs by time-lapse microscopy; format: cell-based; conditions: human, hek293, 48 h, 0.3 µM
Procedure, shortened: (§5)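 Morphology of HEK and M14 cells followed by time-lapse microscopy in 96-well plates at 37 °C, 5% CO2, with images captured every hour over 48 h.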

[24] = tested on: M14; assay: Cytotoxicity against human M14 cells assessed as effect on cell morphology at 300 nM after 48 hrs by time-lapse microscopy; format: functional, cell-based; procedure, shortened: as §5

Compound: COC(=O)c1[nH]c2ccc(OC)cc2c1C(O)c1cc(OC)c(OC)c(OC)c1 (stereo unspecified)
IC50 [1]: > 40000 nM

Compound: COC(=O)c1[nH]c2ccc(Cl)cc2c1C(=O)c1cc(OC)c(OC)c(OC)c1
IC50 [1]: 1600 nM | IC50 [2]: 30 nM | inhibition [3]: 61%

Compound: COC(=O)c1[nH]c2ccc(OC)cc2c1S(=O)c1cc(OC)c(OC)c(OC)c1 (stereo unspecified)
IC50 [1]: > 40000 nM

Compound: COC(=O)c1[nH]c2ccc(OC)cc2c1S(=O)(=O)c1cc(OC)c(OC)c(OC)c1
IC50 [1]: > 40000 nM

Compound: CCOC(=O)c1c(C)c(C)c(C)n1Cc1cc(OC)c(OC)c(OC)c1
IC50 [1]: > 40000 nM

Compound: CCOC(=O)c1c(C)cc(C)n1Cc1cc(OC)c(OC)c(OC)c1
IC50 [1]: > 40000 nM

Compound: CCOC(=O)c1[nH]c2ccc(Cl)cc2c1C(=O)Cc1cc(OC)c(OC)c(OC)c1
IC50 [1]: > 40000 nM

Compound: CCOC(=O)c1cccn1Cc1cc(OC)c(OC)c(OC)c1
IC50 [1]: > 40000 nM

Compound: CCOC(=O)c1[nH]c2ccc(Cl)cc2c1C(=O)C(=O)c1cc(OC)c(OC)c(OC)c1
IC50 [1]: > 40000 nM

Compound: CCOC(=O)c1cccn1C(=O)c1cc(OC)c(OC)c(OC)c1
IC50 [1]: 32000 nM | IC50 [2]: > 2500 nM

Compound: CCOC(=O)c1[nH]c2ccc(Cl)cc2c1CCc1cc(OC)c(OC)c(OC)c1
IC50 [1]: > 40000 nM

Compound: COc1cc(Cn2c(C)c(C)c(C)c2C(=O)OCCOCCO)cc(OC)c1OC
IC50 [1]: > 40000 nM

Compound: COc1cc(Cc2c[nH]c3ccccc23)cc(OC)c1OC
IC50 [1]: 28000 nM

Compound: CCOC(=O)c1cn(Cc2cc(OC)c(OC)c(OC)c2)cn1
IC50 [1]: > 40000 nM

Compound: CC(=O)O[C@H]1C(=O)[C@@]2(C)[C@H]([C@H](OC(=O)c3ccccc3)[C@]3(O)C[C@H](OC(=O)[C@H](O)[C@@H](NC(=O)c4ccccc4)c4ccccc4)C(C)=C1C3(C)C)[C@]1(OC(C)=O)CO[C@@H]1C[C@@H]2O [PACLITAXEL]
IC50 [12]: 6 nM | IC50 [14]: 21 nM | IC50 [18]: 7 nM

Compound: CCOC(=O)c1[nH]c2ccc(OC)cc2c1C(O)c1cc(OC)c(OC)c(OC)c1 (stereo unspecified)
IC50 [1]: > 40000 nM

Compound: COC(=O)c1[nH]c2ccccc2c1Sc1cc(OC)c(OC)c(OC)c1
IC50 [1]: 2900 nM | inhibition [3]: 74%

Compound: CCOC(=O)c1c(CC)c(CC)c(C)n1Cc1cc(OC)c(OC)c(OC)c1
IC50 [1]: > 40000 nM

The remaining molecules from weak to strong by IC50 [1], led by results:

IC50 [1]: 24000 nM
Compound: COc1cc(Cc2c[nH]c3ccc(Cl)cc23)cc(OC)c1OC

IC50 [1]: 14000 nM
Compound: COc1ccc2[nH]cc(Cc3cc(OC)c(OC)c(OC)c3)c2c1

IC50 [1]: 5400 nM
Compound: CCOC(=O)c1[nH]c2ccccc2c1Cc1cc(OC)c(OC)c(OC)c1

IC50 [1]: 4200 nM | IC50 [2]: 190 nM | inhibition [3]: 33%
Compound: COC(=O)c1[nH]c2ccccc2c1Cc1cc(OC)c(OC)c(OC)c1

IC50 [1]: 4100 nM | IC50 [2]: 22 nM | inhibition [3]: 61%
Compound: COc1ccc2[nH]cc(Sc3cc(OC)c(OC)c(OC)c3)c2c1

IC50 [1]: 3500 nM | IC50 [2]: 150 nM | inhibition [3]: 26%
Compound: COc1cc(C(=O)c2c[nH]c3ccccc23)cc(OC)c1OC

IC50 [1]: 2800 nM | IC50 [2]: 93 nM | inhibition [3]: 42%
Compound: CCOC(=O)c1[nH]c2ccc(OC)cc2c1Cc1cc(OC)c(OC)c(OC)c1

IC50 [1]: 2700 nM | IC50 [2]: 33 nM | inhibition [3]: 49%
Compound: COC(=O)c1[nH]c2ccccc2c1C(=O)c1cc(OC)c(OC)c(OC)c1

IC50 [1]: 2600 nM | IC50 [2]: 90 nM | inhibition [3]: 49%
Compound: CCOC(=O)c1[nH]c2ccc(OC)cc2c1C(=O)c1cc(OC)c(OC)c(OC)c1

IC50 [1]: 2600 nM | IC50 [2]: 80 nM | inhibition [3]: 51%
Compound: CCOC(=O)c1[nH]c2ccccc2c1C(=O)c1cc(OC)c(OC)c(OC)c1

IC50 [1]: 2600 nM | inhibition [3]: 51%
Compound: COc1cc(Sc2c[nH]c3ccc(Cl)cc23)cc(OC)c1OC

IC50 [1]: 2600 nM | inhibition [3]: 68%
Compound: COc1cc(Sc2c[nH]c3ccccc23)cc(OC)c1OC

IC50 [1]: 2500 nM | IC50 [2]: 53 nM | inhibition [3]: 44%
Compound: COc1cc(C(=O)c2c[nH]c3ccc(Cl)cc23)cc(OC)c1OC

IC50 [1]: 2500 nM | IC50 [2]: 230 nM | inhibition [3]: 39%
Compound: CCOC(=O)c1[nH]c2ccc(Cl)cc2c1Cc1cc(OC)c(OC)c(OC)c1

IC50 [1]: 2400 nM | IC50 [2]: 46 nM | inhibition [3]: 71%
Compound: CCOC(=O)c1[nH]c2ccc(OC)cc2c1Sc1cc(OC)c(OC)c(OC)c1

IC50 [1]: 2200 nM | inhibition [3]: 53%
Compound: CCOC(=O)c1[nH]c2ccc(Cl)cc2c1Sc1cc(OC)c(OC)c(OC)c1

IC50 [1]: 1700 nM | IC50 [2]: 87 nM | inhibition [3]: 49%
Compound: COC(=O)c1[nH]c2ccc(Cl)cc2c1Cc1cc(OC)c(OC)c(OC)c1

IC50 [1]: 1400 nM | IC50 [2]: 110 nM | inhibition [3]: 49%
Compound: CCOC(=O)c1[nH]c2ccc(Cl)cc2c1C(=O)c1cc(OC)c(OC)c(OC)c1

IC50 [1]: 670 nM | IC50 [2]: 17 nM | inhibition [3]: 78%
Compound: COC(=O)c1[nH]c2ccc(OC)cc2c1C(=O)c1cc(OC)c(OC)c(OC)c1
growth at 0.5 µM [4]: 55% | growth at 1 µM [5]: 54% | growth at 0.5 µM [6]: 57% | growth at 1 µM [7]: 55% | IC50 ([8]; Homo sapiens, HEK293, 48 h): 140 nM | Activity ([8]; human, hek293, 48 h): Dose-dependent effect | Activity [9]: Dose-dependent effect | IC50 ([9]; M14, 48 h): 100 nM | Activity [10]: Dose-dependent effect | IC50 ([10]; U-937, 48 h): 155 nM | inhibition at 48 h, 0.3 µM [11]: 20% | IC50 [12]: 35 nM | Ratio IC50 [13]: 2.1 | IC50 [14]: 190 nM | Ratio IC50 [15]: 11 | IC50 [16]: 95 nM | Ratio IC50 [17]: 5.6 | IC50 [18]: 110 nM | Ratio IC50 [19]: 6.5 | Activity [20]: tde | Activity [21]: tde | Activity [22]: tde | Activity [23]: Toxic | Activity [24]: Active
